According to PMC3065020 (Journal of nuclear medicine : official publication, Society …, 2009):
Blank lines part the entries; values can stand above or below the molecule they belong to.

Tests used:
[1] = biological target: T1, Aβ aggregates in postmortem AD brain homogenates (Homo sapiens, UniProt P05067); experiment: Competitive binding assay against ^18F-AV-45 in postmortem AD brain homogenates; conditions: read-out: Inhibition constant (Ki) against binding of ^18F-AV-45 to Aβ aggregates, radioligand ^18F-AV-45, 2 h at 37°C
[2] = biological target: T1, Aβ aggregates in postmortem AD brain homogenates; assay type: binding
[3] = biological target: T1, Aβ aggregates in postmortem AD brain homogenates; experiment: Saturation binding of ^18F-AV-45 in postmortem AD brain homogenates
In short: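 Gray matter from frozen AD brains was homogenized in PBS, diluted to 50–100 mg/mL and stored at −80°C. Saturation binding was run on 4 different AD brain homogenates. Binding was analysed by Scatchard plot with nonlinear regression, and Bmax was expressed as fmol/mg protein.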

[4] = biological target: Aβ plaques in AD brain sections (Homo sapiens, UniProt P05067); experiment: In vitro autoradiography of postmortem human brain sections; assay type: binding; conditions: tracer 0.3 nM, 1 h
In short: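 Frozen brains from AD and control subjects were cut into 20-µm sections. Sections were incubated for 1 h with 0.3 nM radiotracer in 40% ethanol. They were then washed twice for 2 min in saturated Li2CO3 in 40% ethanol, once for 2 min in 40% ethanol, and rinsed in water for 30 s. Dried sections were exposed to film for 12–18 h, and the images were digitized.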

[5] = In vivo biodistribution; set-up: species or system mouse; conditions: for Brain concentration at 2 min / Brain concentration at 60 min: intravenous; for Brain uptake at 2 min after injection / Brain uptake at 60 min after injection: intravenous tracer dose of the metabolite
In short: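 CD-1 mice (20–26 g, male and female) received 370 kBq (10 µCi) of radiotracer in 10% ethanol/90% saline with 0.5% ascorbic acid by tail vein. Mice were killed by cardiac puncture under isoflurane at 2, 60, 120 and 180 min, with 3 animals per time point. Organs were weighed and γ-counted, and percentage dose was calculated against diluted aliquots of the injectate. Separately prepared labelled metabolites were also tested in healthy mice.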

[6] = In vivo metabolism in mice
In short: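 Healthy mice received 370–555 MBq (10–15 mCi) of radiotracer by tail vein and were killed at 2, 10, 30 or 60 min. Plasma was separated by centrifugation (3,000 rpm, 2 min) and mixed with an equal volume of acetonitrile. After spinning at 5,000 rpm for 5 min, the supernatant was run on C18 HPLC (0.1% TFA water/acetonitrile gradient, 1 mL/min) with radioactivity detection. Metabolites were identified by LC/MS.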

[7] = Small-animal PET of monkey brain; assay type: in vivo, rhesus monkey
In short: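 A young adult female rhesus monkey (6.65 kg) was intubated and kept under isoflurane, with a hindlimb venous catheter. After a transmission scan, it received 173.9 MBq (4.7 mCi; 71,262 MBq/mmol) of radiotracer in 3 mL of 95% saline/5% ethanol as a 1-min bolus. Emission data were collected for 90 min, corrected for attenuation and scatter, and reconstructed by 3D MAP. Manual volumetric ROIs (striatum, thalamus, cortex, white matter), drawn on the summed 60–90-min image, gave time–activity curves.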

T1 sequence (P05067 672-713 limits assumed): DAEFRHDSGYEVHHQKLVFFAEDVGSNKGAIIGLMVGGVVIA
Chain of Aβ plaques in AD brain sections (P05067 672-713 limits assumed): as above

Ki [1]: 398 ± 45 nM
Compound: CC(=O)N(C)c1ccc(/C=C/c2ccc(OCCOCCOCCF)nc2)cc1 [^18F-AV-267]

Kd ([2]; read-out: Kd = Koff/Kon, derived from kinetic measurement): 1.31 nM
Compound: CNc1ccc(/C=C/c2ccc(OCCOCCOCCF)nc2)cc1 [^18F-AV-45, (E)-4-(2-(6-(2-(2-(2-^18F-fluoroethoxy)ethoxy)ethoxy)pyridin-3-yl)vinyl)-N-methyl benzenamine]

Bmax (saturation binding), average ([3]; average of 4 different AD brain homogenates): 8,811 ± 1,643 fmol/mg protein
Bmax (saturation binding), representative example ([3]; representative AD brain homogenate, Figure 2): 7,215 fmol/mg of protein
Koff ([2]; dissociation from Aβ aggregates, AD brain homogenates): 0.00075 ± 0.0001 s⁻¹
Labeling of AD brain sections containing Aβ plaques (autoradiogram) ([4]; AD brain sections): highly dense labeling
Labeling of brain sections of control subjects (autoradiogram) ([4]; control subject brain sections): no specific labeling
Brain concentration at 2 min ([5]; female healthy mice, 2 min after administration (peak)): 6.23 %ID/g
Brain concentration at 60 min ([5]; female healthy mice): 1.84 %ID/g
Initial brain uptake of parent relative to either of its metabolites ([5]; healthy mice, initial uptake): 1.5 fold
Brain concentration at 2 min ([5]; male healthy mice, 2 min after administration): 7.33 %ID/g
Brain concentration at 60 min ([5]; male healthy mice): 1.88 %ID/g
Biologic T1/2 in mouse plasma ([6]; intravenous, estimated): less than 30 min
Parent remaining in plasma ([6]; mouse plasma, 30 min after intravenous injection): 30%
Time of peak activity in cortex ([7]; rhesus monkey, intravenous 173.9 MBq): 7 min
Injected dose localized in the brain at the peak ([7]; rhesus monkey, intravenous 173.9 MBq, estimated): about 4.4 % of the injected dose
Compound: CNc1ccc(/C=C/c2ccc(OCCOCCOCC[18F])nc2)cc1 [^18F-AV-45, (E)-4-(2-(6-(2-(2-(2-^18F-fluoroethoxy)ethoxy)ethoxy)pyridin-3-yl)vinyl)-N-methyl benzenamine]
Specific binding or retention in healthy monkey brain ([7]; healthy rhesus monkey, no Aβ plaques): did not display any specific binding or prolonged retention in the brain

Brain uptake at 2 min after injection ([5]; healthy mice): 4.5 %ID/g
Brain uptake at 60 min after injection ([5]; healthy mice): 1.8 %ID/g
Metabolite share in plasma ([6]; mouse plasma, 30 min after intravenous injection of ^18F-AV-45): about 48%
Compound: Nc1ccc(C=Cc2ccc(OCCOCCOCCF)nc2)cc1 [^18F-AV-160]

Brain uptake at 2 min after injection ([5]; healthy mice): 3.3 %ID/g
Brain uptake at 60 min after injection ([5]; healthy mice): 1.8 %ID/g
Compound: CC(=O)N(C)c1ccc(/C=C/c2ccc(OCCOCCOCC[18F])nc2)cc1 [^18F-AV-267]
